Legend:
Format in all cases: functional
[1] = Growth inhibition of human EKVX cells assessed as cell growth at 10 '-5 M after 48 hrs by sulforhodamine B assay; conditions: read-out: Activity
[2] = Growth inhibition of human NCI-ADR-RES cells assessed as cell growth at 10 '-6 M after 48 hrs by sulforhodamine B assay; conditions: read-out: Activity
OVCAR-5 = test: Growth inhibition of human OVCAR5 cells assessed as growth inhibition at 10 uM after 48 hrs by sulforhodamine B assay; conditions: OVCAR-5, 48 h, read-out: GI
IGROV-1 [3] = test: Growth inhibition of human IGROV1 cells assessed as growth inhibition at 10 uM after 48 hrs by sulforhodamine B assay; conditions: IGROV-1, 48 h, read-out: GI
NCI-H522 = test: Growth inhibition of human NCI-H522 cells assessed as growth inhibition at 10 uM after 48 hrs by sulforhodamine B assay; conditions: NCI-H522, 48 h, read-out: GI
MDA-MB-468 = test: Growth inhibition of human MDA-MB-468 cells assessed as cell growth at 10 '-4 M after 48 hrs by sulforhodamine B assay; conditions: MDA-MB-468, 48 h, read-out: Activity
CAKI-1 = test: Growth inhibition of human CAKI-1 cells assessed as cell growth at 10 '-4 M after 48 hrs by sulforhodamine B assay; conditions: CAKI-1, 48 h, read-out: Activity
Procedure, shortened: (§1)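 Percent growth at each of the five concentrations of the 48 h continuous-exposure NCI SRB screen. Drug stocks were in DMSO at 400× the top final concentration and diluted in medium with gentamicin. Growth was calculated as [(Ti-Tz)/(C-Tz)]×100 when Ti ≥ Tz, or [(Ti-Tz)/Tz]×100 when Ti < Tz. Tz plates were fixed at drug addition; untreated wells served as control. Absorbance was read at 515 nm.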

HCT-15 [4] = test: Growth inhibition of human HCT15 cells assessed as cell growth at 10 '-6 M after 48 hrs by sulforhodamine B assay; conditions: HCT-15, 48 h, read-out: Activity
NCI-H460 = test: Growth inhibition of human NCI-H460 cells assessed as cell growth at 10 '-6 M after 48 hrs by sulforhodamine B assay; conditions: NCI-H460, 48 h, read-out: Activity
UO-31 [5] = test: Growth inhibition of human UO31 cells assessed as cell growth at 10 '-7 M after 48 hrs by sulforhodamine B assay; conditions: UO-31, 48 h, read-out: Activity
HCT-15 [6] = test: Growth inhibition of human HCT15 cells assessed as cell growth at 10 '-7 M after 48 hrs by sulforhodamine B assay; conditions: HCT-15, 48 h, read-out: Activity
A498 = test: Growth inhibition of human A498 cells assessed as cell growth at 10 '-4 M after 48 hrs by sulforhodamine B assay; conditions: A498, 48 h, read-out: Activity; procedure, shortened: as §1
OVCAR-4 = test: Growth inhibition of human OVCAR4 cells assessed as cell growth at 10 '-4 M after 48 hrs by sulforhodamine B assay; conditions: OVCAR-4, 48 h, read-out: Activity
IGROV-1 [7] = test: Growth inhibition of human IGROV1 cells assessed as cell growth at 10 '-4 M after 48 hrs by sulforhodamine B assay; conditions: IGROV-1, 48 h, read-out: Activity
M14 = test: Growth inhibition of human M14 cells assessed as cell growth at 10 '-4 M after 48 hrs by sulforhodamine B assay; conditions: M14, 48 h, read-out: Activity
K562 = test: Growth inhibition of human K562 cells assessed as cell growth at 10 '-8 M after 48 hrs by sulforhodamine B assay; conditions: K562, 48 h, read-out: Activity
HOP-62 [8] = test: Growth inhibition of human HOP62 cells assessed as cell growth at 10 '-4 M after 48 hrs by sulforhodamine B assay; conditions: HOP-62, 48 h, read-out: Activity
MOLT-4 = test: Growth inhibition of human MOLT4 cells assessed as cell growth at 10 '-4 M after 48 hrs by sulforhodamine B assay; conditions: MOLT-4, 48 h, read-out: Activity
UO-31 [9] = test: Growth inhibition of human UO31 cells assessed as cell growth at 10 '-5 M after 48 hrs by sulforhodamine B assay; conditions: UO-31, 48 h, read-out: Activity
ACHN = test: Growth inhibition of human ACHN cells assessed as cell growth at 10 '-5 M after 48 hrs by sulforhodamine B assay; conditions: read-out: Activity; procedure, shortened: as §1
UACC-62 = test: Growth inhibition of human UACC62 cells after 48 hrs by sulforhodamine B assay; conditions: UACC-62, 48 h
[10] = Growth inhibition of human HCC2998 cells after 48 hrs by sulforhodamine B assay; conditions: HCC 2998, 48 h
Procedure, shortened: (§2)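 NCI 60-cell-line five-dose screen. Cells were plated at 5,000–40,000/well by doubling time and grown 24 h at 37 °C, 5% CO2. Time-zero plates were TCA-fixed. Drug from DMSO stock was tested at 0.01, 0.1, 1, 10 and 100 µM final for 48 h continuous exposure. Read-out was SRB at 515 nm. GI50 is the concentration giving 50% reduction in net protein increase versus untreated control.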

NCI-H23 = test: Growth inhibition of human NCI-H23 cells after 48 hrs by sulforhodamine B assay; conditions: NCI-H23, 48 h; procedure, shortened: as §2
A549 = test: Growth inhibition of human A549 cells after 48 hrs by sulforhodamine B assay; conditions: A549, 48 h
Procedure, shortened: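 NCI 60-cell-line five-dose screen at 0.01, 0.1, 1, 10 and 100 µM final. Cells were plated at 5,000–40,000/well and grown 24 h at 37 °C, 5% CO2, then exposed to drug continuously for 48 h. Adherent cells were fixed with cold TCA (10% final) and stained with SRB; absorbance read at 515 nm. GI50 is the concentration where [(Ti-Tz)/(C-Tz)]×100 = 50, with Tz plates fixed at drug addition.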

[11] = Growth inhibition of human Hs 578T cells assessed as growth inhibition at 10 uM after 48 hrs by sulforhodamine B assay; conditions: read-out: GI
[12] = Growth inhibition of human HCC2998 cells assessed as cell growth at 10 '-7 M after 48 hrs by sulforhodamine B assay; conditions: HCC 2998, 48 h, read-out: Activity
HOP-62 [13] = test: Growth inhibition of human HOP62 cells assessed as cell growth at 10 '-7 M after 48 hrs by sulforhodamine B assay; conditions: HOP-62, 48 h, read-out: Activity
UACC-257 = test: Growth inhibition of human UACC257 cells assessed as cell growth at 10 '-5 M after 48 hrs by sulforhodamine B assay; conditions: UACC-257, 48 h, read-out: Activity
COLO 205 = test: Growth inhibition of human COLO205 cells assessed as cell growth at 10 '-8 M after 48 hrs by sulforhodamine B assay; conditions: COLO 205, 48 h, read-out: Activity
[14] = read-out: LD50 (the source's name)

SMILES: Cc1cc(=O)oc2cc(OCCn3c(C)nn(-c4ccc(Cl)cc4)c3=O)ccc12
- growth at 10 µM [1]: 63%
- growth at 1 µM [2]: 61%
- inhibition of growth at 10 µM (OVCAR-5): 61.2%
- inhibition of growth at 10 µM (IGROV-1 [3]): 40.3%
- inhibition of growth at 10 µM (NCI-H522): 82.8%
- growth at 100 µM (MDA-MB-468): -5%
- growth at 100 µM (CAKI-1): 52%
- growth at 1 µM (HCT-15 [4]): 80%
- growth at 1 µM (NCI-H460): 83%
- growth at 0.1 µM (UO-31 [5]): 83%
- growth at 0.1 µM (HCT-15 [6]): 95%
- growth at 100 µM (A498): -8%
- growth at 100 µM (OVCAR-4): 40%
- growth at 100 µM (IGROV-1 [7]): 41%
- growth at 100 µM (M14): 28%
- growth at 0.01 µM (K562): 107%
- growth at 100 µM (HOP-62 [8]): -8%
- growth at 100 µM (MOLT-4): 17%
- growth at 10 µM (UO-31 [9]): 51%
- growth at 10 µM (ACHN): 35%
- GI50 (UACC-62): 1.99 µM
- TGI (UACC-62): > 1 µM
- CC50 (UACC-62; [14]): > 1 µM
- GI50 [10]: 3.59 µM
- TGI [10]: > 1 µM
- CC50 [10, 14]: > 1 µM
- GI50 (NCI-H23): 2.83 µM
- TGI (NCI-H23): > 1 µM
- CC50 (NCI-H23; [14]): > 1 µM
- GI50 (A549): 6.07 µM
- TGI (A549): > 1 µM
- CC50 (A549; [14]): > 1 µM
- inhibition of growth at 10 µM [11]: 65.2%
- growth at 0.1 µM [12]: 91%
- growth at 0.1 µM (HOP-62 [13]): 103%
- growth at 10 µM (UACC-257): 40%
- growth at 0.01 µM (COLO 205): 102%
